Measurements taken from ChEMBL document CHEMBL4715754, “Slowing down fat digestion and absorption by an oxadiazolone inhibitor targeting selectively gastric lipolysis” (2016).
Calls of active or inactive are those of the source. The rule behind the calls is not given here.

How the values were obtained:
[1] = target: T1, Pancreatic triacylglycerol lipase (Homo sapiens) (UniProt P16233); assay: Inhibition of human pancreatic lipase at 400:1 molar excess compound concentration preincubated for 30 mins at 25 degreeC relative to control
T1 sequence (whole entry): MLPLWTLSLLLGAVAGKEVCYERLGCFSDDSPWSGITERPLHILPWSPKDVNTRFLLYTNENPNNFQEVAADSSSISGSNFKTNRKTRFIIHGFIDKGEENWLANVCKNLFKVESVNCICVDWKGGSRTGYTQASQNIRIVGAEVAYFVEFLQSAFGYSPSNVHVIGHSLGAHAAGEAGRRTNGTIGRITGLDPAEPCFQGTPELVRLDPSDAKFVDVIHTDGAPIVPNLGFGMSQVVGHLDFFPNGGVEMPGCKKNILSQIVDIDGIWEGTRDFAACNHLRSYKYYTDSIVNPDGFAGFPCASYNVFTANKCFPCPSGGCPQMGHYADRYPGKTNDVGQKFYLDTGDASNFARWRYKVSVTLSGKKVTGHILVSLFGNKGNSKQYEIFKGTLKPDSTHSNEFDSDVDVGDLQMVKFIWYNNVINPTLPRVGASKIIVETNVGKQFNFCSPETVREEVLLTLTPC
In short: (§1)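 Pancreatic lipase from human pancreatic juice (54 µg/mL HPL stock) or porcine pancreatic extract (32 µg/mL PPL stock) was held in 10 mM MES pH 7.0, 150 mM NaCl. It was pre-incubated with inhibitor from DMSO stock for 30 min at 25 °C with 4 mM NaTDC at varied molar excess. Residual activity was read by pH-stat on tributyrin at 37 °C, pH 8.0, with 2 mM CaCl₂ and 4 mM NaTDC. x_I50 was taken from residual activity; DMSO-only controls were run.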

[2] = target: T2, Pancreatic triacylglycerol lipase (Sus scrofa) (UniProt P00591); assay: Inhibition of porcine pancreatic lipase preincubated for 30 mins at 25 degreeC; in short: as §1
T2 sequence (whole entry): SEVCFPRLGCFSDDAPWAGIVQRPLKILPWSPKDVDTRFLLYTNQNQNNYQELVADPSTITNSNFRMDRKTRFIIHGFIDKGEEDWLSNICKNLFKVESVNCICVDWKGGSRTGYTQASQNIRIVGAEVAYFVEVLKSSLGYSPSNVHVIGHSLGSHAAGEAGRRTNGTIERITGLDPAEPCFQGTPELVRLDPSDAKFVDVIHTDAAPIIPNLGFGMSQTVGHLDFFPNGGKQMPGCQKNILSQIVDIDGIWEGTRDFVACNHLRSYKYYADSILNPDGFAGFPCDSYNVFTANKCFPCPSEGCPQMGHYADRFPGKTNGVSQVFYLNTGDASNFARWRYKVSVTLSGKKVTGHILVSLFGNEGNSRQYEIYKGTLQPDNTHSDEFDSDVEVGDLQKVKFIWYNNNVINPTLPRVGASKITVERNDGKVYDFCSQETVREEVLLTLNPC

[3] = target: T3, Pancreatic lipase-related protein 2 (Cavia porcellus) (UniProt P81139); assay: Inhibition of recombinant guinea pig PL-RP2 expressed in Aspergillus oryzae at 20:1 molar excess compound concentration preincubated for 30 mins at 25 degreeC relative to control
T3 sequence (whole entry): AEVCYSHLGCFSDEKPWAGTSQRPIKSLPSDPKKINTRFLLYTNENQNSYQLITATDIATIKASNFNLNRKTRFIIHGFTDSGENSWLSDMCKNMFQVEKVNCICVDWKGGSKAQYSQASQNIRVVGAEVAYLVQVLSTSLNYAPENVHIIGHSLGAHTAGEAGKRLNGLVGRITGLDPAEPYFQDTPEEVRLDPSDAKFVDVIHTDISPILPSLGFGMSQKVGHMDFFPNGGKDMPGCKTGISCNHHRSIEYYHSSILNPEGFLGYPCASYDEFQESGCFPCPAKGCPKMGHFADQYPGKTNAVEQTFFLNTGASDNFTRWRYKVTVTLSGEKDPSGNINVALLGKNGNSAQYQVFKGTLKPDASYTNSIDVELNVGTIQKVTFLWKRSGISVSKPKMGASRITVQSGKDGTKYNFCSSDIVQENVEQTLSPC

[4] = target: T3, Pancreatic lipase-related protein 2 (Cavia porcellus); assay: Inhibition of recombinant guinea pig PL-RP2 expressed in Aspergillus oryzae preincubated for 30 mins at 25 degreeC
[5] = target: T4, Gastric triacylglycerol lipase (Canis lupus familiaris) (UniProt P80035); assay: Inhibition of recombinant dog gastric lipase at 20:1 molar excess compound concentration preincubated for 30 mins at 25 degreeC relative to control
T4 sequence (whole entry): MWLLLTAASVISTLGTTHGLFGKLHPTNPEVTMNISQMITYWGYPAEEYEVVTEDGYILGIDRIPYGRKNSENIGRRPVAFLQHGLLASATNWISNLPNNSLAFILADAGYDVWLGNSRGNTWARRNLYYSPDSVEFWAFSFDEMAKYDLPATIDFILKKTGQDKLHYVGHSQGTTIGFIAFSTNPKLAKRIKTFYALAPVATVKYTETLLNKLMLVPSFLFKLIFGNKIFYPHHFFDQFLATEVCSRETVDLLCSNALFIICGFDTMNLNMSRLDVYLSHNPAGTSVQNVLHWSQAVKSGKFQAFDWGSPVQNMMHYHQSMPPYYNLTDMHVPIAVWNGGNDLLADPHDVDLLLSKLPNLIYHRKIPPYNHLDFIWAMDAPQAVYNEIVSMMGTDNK

[6] = target: T3, Pancreatic lipase-related protein 2 (Cavia porcellus); assay: Inhibition of recombinant guinea pig PL-RP2 expressed in Aspergillus oryzae at 4:1 molar excess compound concentration preincubated for 30 mins at 25 degreeC relative to control
[7] = target: T1, Pancreatic triacylglycerol lipase (Homo sapiens); assay: Inhibition of human pancreatic lipase preincubated for 30 mins at 25 degreeC; in short: as §1
[8] = target: T4, Gastric triacylglycerol lipase (Canis lupus familiaris); assay: Inhibition of recombinant dog gastric lipase at 4:1 molar excess compound concentration preincubated for 30 mins at 25 degreeC relative to control
[9] = target: T4, Gastric triacylglycerol lipase (Canis lupus familiaris); assay: Inhibition of recombinant dog gastric lipase preincubated for 30 mins at 25 degreeC
[10] = target: T2, Pancreatic triacylglycerol lipase (Sus scrofa); assay: Inhibition of porcine pancreatic lipase at 400:1 molar excess compound concentration preincubated for 30 mins at 25 degreeC relative to control; in short: as §1
[11] = target: T2, Pancreatic triacylglycerol lipase (Sus scrofa); assay: Inhibition of porcine pancreatic lipase at 400:1 molar excess compound concentration preincubated for 120 mins at 25 degreeC
[12] = target: T1, Pancreatic triacylglycerol lipase (Homo sapiens); assay: Inhibition of human pancreatic lipase at 400:1 molar excess compound concentration preincubated for 120 mins at 25 degreeC

| Structure (SMILES) | inhibition [1] [%] | XI50 [2] [molar excess] | inhibition [3] [%] | XI50 [4] [molar excess] | inhibition [5] [%] | inhibition [6] [%] | XI50 [7] [molar excess] | inhibition [8] [%] | XI50 [9] [molar excess] | inhibition [10] [%] | inhibition [11] | inhibition [12] |
| --- | --- | --- | --- | --- | --- | --- | --- | --- | --- | --- | --- | --- |
| COc1nn(-c2ccc(Oc3ccccc3)cc2)c(=O)o1 | 4 | > 400 |  |  |  |  |  |  |  |  |  |  |
| CCCCCCCCCCCCOc1nn(-c2cccc(Oc3ccccc3)c2)c(=O)o1 | 29.1 | > 400 | 54.4 | 1.17 | 68.2 | 53.1 | > 400 | 44.1 | 4.57 | 27.9 |  |  |
| COc1nn(-c2cccc(Oc3ccccc3)c2)c(=O)o1 | 49.1 |  |  |  |  |  |  |  |  |  | inactive | inactive |
| CCCCCCOc1nn(-c2cccc(Oc3ccccc3)c2)c(=O)o1 | 17.1 | > 400 | 91.3 | 1.09 | 65.9 | 90.7 | > 400 | 43.5 | 4.92 | 27.2 |  |  |
| CCOc1nn(-c2cccc(Oc3ccccc3)c2)c(=O)o1 | 18.8 | > 400 | 27.7 | > 40 | 83 | 27.4 | > 400 | 33.6 | 6.08 | 19 |  |  |
| COc1nn(-c2ccccc2)c(=O)o1 | 25.6 |  |  |  |  |  | > 400 |  |  | 90.6 |  |  |
| CC(C)COc1nn(-c2cccc(Oc3ccccc3)c2)c(=O)o1 | 21.2 | > 400 | 76 | 0.52 | 69.6 | 73.6 | > 400 | 35.2 | 5.51 | 20.6 |  |  |
| CCCCCCCCCCOc1nn(-c2cccc(Oc3ccccc3)c2)c(=O)o1 | 20.1 | > 400 | 57.4 | 2.72 | 37.7 | 56.4 | > 400 | 14.6 | > 100 | 32.5 |  |  |
| CCCCOc1nn(-c2cccc(Oc3ccccc3)c2)c(=O)o1 | 19.1 | > 400 | 43.8 | > 40 | 77.5 | 42.4 | > 400 | 41.5 | 5.33 | 19.7 |  |  |
| CCCCCCCCOc1nn(-c2cccc(Oc3ccccc3)c2)c(=O)o1 | 25.7 | > 400 | 63 | 1.47 | 70.5 | 62.3 | > 400 | 53.9 | 3.99 | 19.9 |  |  |
| CCCCC(CC)COc1nn(-c2cccc(Oc3ccccc3)c2)c(=O)o1 (stereo not drawn) | 22.4 | > 400 | 54.8 | 2.8 | 27.6 | 47.9 | > 400 | 21.6 | > 100 | 18.9 |  |  |
| COCCOc1nn(-c2cccc(Oc3ccccc3)c2)c(=O)o1 | 20 | > 400 | 67.8 | 1.7 | 69.1 | 60.3 | > 400 | 18.1 | 11.8 | 15.5 |  |  |
